Compound activity: PubChem, several laboratories
Compounds with a hit are over-represented: about 3.6% of the library has one in this group of screens.
ZTA DNA inh: ZTA (EBV) inhibition in EBNA-1 counter-screen; inhibition, % at 11 µM; actives 0.15% (n = 320,000); P03206; ZTA-DNA binding, fluorescence polarization; in the data active = inhibition above about 33%
Target sequence (P03206 whole entry, looked up): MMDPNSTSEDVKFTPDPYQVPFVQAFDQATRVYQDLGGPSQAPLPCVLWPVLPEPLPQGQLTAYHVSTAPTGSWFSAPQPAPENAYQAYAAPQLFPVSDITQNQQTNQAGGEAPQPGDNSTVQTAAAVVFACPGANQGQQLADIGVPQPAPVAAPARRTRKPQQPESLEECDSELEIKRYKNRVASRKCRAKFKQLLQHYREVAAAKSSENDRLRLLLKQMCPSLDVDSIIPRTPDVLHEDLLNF
FGF22 binding-1: binders of recombinant human FGF22 by thermal shift; actives 1.5% (n = 340,000); SYPRO orange fluorescence; percent of sucrose octasulfate shift, DMSO zero; activity (Tm shift, normalised), % at 9.99 µM; Q9HCT0;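 active = mean Tm shift, scaled 0 neutral to 100 positive control, at about 1.3% or above, every replicate too, limit read from the data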
Target sequence (Q9HCT0 whole entry, looked up): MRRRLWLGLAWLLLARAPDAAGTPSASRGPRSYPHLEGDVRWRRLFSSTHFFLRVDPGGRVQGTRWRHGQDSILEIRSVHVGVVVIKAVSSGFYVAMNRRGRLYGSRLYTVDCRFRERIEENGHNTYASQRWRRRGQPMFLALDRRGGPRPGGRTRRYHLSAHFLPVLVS
HCV NS3 hel inh: HCV NS3 helicase inhibition; NS3 helicase DNA unwinding, Cy5 molecular beacon fluorescence; actives 0.56% (n = 290,000); AID 1800; inhibition, % at 10.9 µM;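 active = inhibition above the mean of all tested compounds plus 3 SD, set per campaign, cut at about 35% in these data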;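 note: 0% = DMSO wells and 100% = thioflavine S control wells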
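Material: hepatitis C virus NS3 helicase domain fragment enzyme; measured by: Cy5 fluorescence, 0 and 60 min reads; control set: DMSO and thioflavine S; incubation: 60 min unwinding reaction at 25 °C after ATP addition; read-out basis: % inhibition from 60/0 min fluorescence ratio, DMSO 0%, thioflavine S 100%; repeats: singlicate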
FID counter: counter-screen for HCV NS3 helicase inhibitors: DNA intercalator displacement; DNA fluorescent intercalator displacement, fluorescence; inhibition, % at 7.9 µM; actives 0.17% (n = 290,000); AID 1845; in the data active = inhibition above about 37%;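 note: 0% = vehicle and 100% = reference compound; higher means more ethidium bromide displaced from hairpin DNA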
EBNA-1 inh: blocks EBNA-1 binding to DNA. EBNA-1 DNA binding, fluorescence polarization. inhibition, % at 14.8 µM. actives 0.34% (n = 300,000); in the data active = inhibition above about 28%
NR3A LBD binder: NR3A (human) ligand-binding domain modulation | actives 2.5% (n = 340,000) | NR3A LBD differential scanning fluorimetry, Tm shift; 0% = protein alone, 100% = glycine-bound protein | Tm shift relative to glycine control, % at 25 µM;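 active = melting temperature shift of at least 10% of the positive control shift, at one fixed dose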
FGF22 binding-2: binds human FGF22 shifting its melting temperature; shares compounds with FGF22 binding-1; recombinant FGF22 thermal shift, SYPRO orange fluorescence; thermal shift activity, °C (ΔTm) at 38 µM; actives 2% (n = 1,000);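 active = fitted rise in melting shift crosses a set limit at or below the top valid dose tested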
TSA no protein: compound-only SYPRO artifact for FGF22 binders; shares compounds with FGF22 binding-1; compound-only SYPRO orange thermal shift counter-screen, no protein; AC50, µM (titrated, usually from 38 µM); actives 2% (n = 1,000);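 active = rising signal whose fitted curve reaches the 0.54 level within the top valid dose, showing a melting point, actives reach about 13 µM in these data; inactive = the rest, including activity in the opposite direction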; note: value is where the raw curve crosses a fixed level and not half-maximal
An asterisk follows results filed as active; i = inactive; . = not tested or not shown; ! = not confirmed by another sample; [ ] = dose if it differs, or a comment.

SMILES	ZTA DNA inh	FGF22 binding-1	HCV NS3 hel inh	FID counter	EBNA-1 inh	NR3A LBD binder	FGF22 binding-2	TSA no protein
CN(C)C(=O)[C@@H]1[C@@H](CO)[C@@H]2Cn3c(ccc(-c4ccccc4)c3=O)[C@@H]2N1Cc1ccccc1	.	0	.	.	.	.	.	.
CCOc1ccc(N(CC(=O)NCCSc2ccccn2)S(=O)(=O)c2ccc(Cl)cc2)cc1	-16	29*	-3	-40	4	-5	0.2	i
C[C@H](CO)N1C[C@H](C)[C@@H](CN(C)CC2CCCCC2)Oc2ccc(NC(=O)CCN3CCOCC3)cc2CC1=O	.	0	.	.	.	.	.	.
O=C(N/N=C/c1c[nH]c2ccccc12)C1CC1c1ccccc1 (configuration not stated)	-3	1.5*	-13	2	7	10*	0.036	i
Nc1c(N(CCO)C(=O)COc2ccc(Cl)cc2)c(=O)[nH]c(=O)n1Cc1ccccc1	6	1.8*	-7	-9	7	1	0.053	i
COc1cccc(C#Cc2ccc([C@H]3[C@@H](CO)N4C(=O)CN(C(=O)c5ccccc5)C[C@@H]34)cc2)c1	.	1.4*	.	.	.	.	0.001[42 µM]	i
Cc1cc(C)cc(NS(=O)(=O)c2cc3[nH]c(=O)c(=O)[nH]c3cc2C)c1	7	1.7*	26	-3	-3	-6	0.031	i
O=C(Nc1ccc(S(=O)(=O)NCc2ccccc2)cc1)c1ccccc1[N+](=O)[O-]	0	2.4*	5	11	-6	-5	0.029	i
O=C(N/N=C\c1c[nH]c2ccccc12)c1ccc(O)cc1	.	6.7*	-4	-1	.	41*	.	i
CN1C(=O)c2cc(NC(=O)c3ccccc3Cl)ccc2OC[C@@H]2O[C@@H](CC(=O)NCC(F)(F)F)CC[C@H]21	.	36*	.	.	.	.	0.1	i
O=C1C(Cl)=C(NS(=O)(=O)c2ccc([N+](=O)[O-])cc2)C(=O)c2ccccc21	11	1.9*	12	-9	-2	1	0.13	i
O=C(N/N=C/c1ccccc1O)C1SCCCS1	21	0	-2	-7	-5	3	.	.
C[C@H](CO)N1C[C@H](C)[C@@H](CN(C)S(=O)(=O)c2ccccc2)Oc2ccc(NS(=O)(=O)c3cn(C)cn3)cc2C1=O	.	2.3*!	.	.	.	-2	0.026	i
COc1ccc2c3c(n(C)c2c1)[C@@H](CO)N(C(=O)Cc1ccccc1)CC31CCN(C(=O)Cc2ccccc2)CC1	.	0	.	.	.	.	.	.
O=C(C1CCCC1)N1CC2(C1)[C@H](c1ccccc1)[C@@H](CO)N2CC1CC1	.	1.6*	.	.	.	.	0.056[42 µM]	i
O=C(CCCCCn1c(=S)[nH]c2ccc(N3CCOCC3)cc2c1=O)NCc1ccc(Cl)cc1	0	0	6	0	1	-1	.	.
Cc1ccc(S(=O)(=O)N[C@H]2CC[C@@H](CCn3cc(-c4cccc(F)c4)nn3)O[C@@H]2CO)cc1	.	0	.	.	.	.	.	.
N#C[C@H]1[C@@H](c2ccc(C3=CCCCC3)cc2)[C@@H](CO)N1S(=O)(=O)c1ccccc1	.	1.9*	.	.	.	.	-0.2	i
NC(=O)Nc1ccc(C(=O)OCC(=O)Nc2sccc2C(N)=O)cc1	.	1.5*	.	.	.	32*	0.045	i
C[C@@H]1CN([C@@H](C)CO)S(=O)(=O)c2ccc(C3=CCCC3)cc2O[C@@H]1CN(C)C(=O)Nc1ccc2c(c1)OCO2	.	2.0*	.	.	.	.	-0.042[42 µM]	i
O=C(CSc1nc(-c2ccc(F)cc2)nc2ccc(F)cc12)Nc1cccc(C(=O)O)c1	-1	0	15	-23	-7	10	.	.
Cn1cnc(S(=O)(=O)N2C[C@H](O)COC[C@@H]3O[C@@H](CC(=O)NCc4ccc(F)cc4)CC[C@H]32)c1	.	3.0*	.	.	.	.	0.11[42 µM]	i
NC(=S)N/N=C/c1ccccc1O	5	0	-5	-7	-3	-11	.	.
CCC(=O)N1[C@@H](CO)[C@@H](c2ccc(-c3ccc(F)cc3)cc2)C12CN(C(C)=O)C2	.	0	.	.	.	.	.	.
C/C=C/c1cnc2c(c1)C(=O)N([C@@H](C)CO)C[C@H](C)[C@@H](CN(C)C(=O)c1ccc3c(c1)OCO3)O2	.	2.6*	.	.	.	.	0.17	i
SMILES	ZTA DNA inh	FGF22 binding-1	HCV NS3 hel inh	FID counter	EBNA-1 inh	NR3A LBD binder	FGF22 binding-2	TSA no protein
N#C[C@@H]1[C@H](c2ccc(-c3cccnc3)cc2)[C@H](CO)N1C(=O)Nc1ccc(F)cc1	.	2.7*	.	.	.	.	0.067[42 µM]	i
COc1ccc(S(=O)(=O)Nc2cccc(F)c2)cc1C	11	0	-3	-2	4	0	.	.
Cc1cc(C)cc(C(=O)NCC(=O)N2CCN(c3cccc(Cl)c3)CC2)c1	2	37*	-6	-31	3	0	0.15	i
COc1ccc(S(=O)(=O)Nc2ccc3c(c2)C(=O)N([C@H](C)CO)C[C@H](C)[C@H](CN(C)CC2CC2)OCCCC[C@H](C)O3)cc1	.	1.4*	.	.	.	.	0.018	i
S=C(Nc1ccc(Oc2ccccc2)cc1)NC1CCCCC1	8	.	-11	-5	2	5	.	.
Cc1nnc(NC(=O)c2ccc(C)c(S(=O)(=O)N3CCOCC3)c2)s1	5	.	3	0	4	2	.	.
CN(CC(=O)Nc1ccccc1C(F)(F)F)C(=O)COc1ncnc2sccc12	-6	0	1	3	6	1	.	.
N#C/C(=C\c1cn(CCOc2ccccc2)c2ccccc12)C(=O)NCc1ccco1	-5	.	0	3	13	-6	.	.
CCOC(=O)N1CCN(C(=O)C2CC(=O)N(Cc3ccc(OC)cc3)C2)CC1 (configuration not stated)	-3	.	0	-13	1	2	.	.
O=C(N/N=C/c1cccs1)c1cccc2cc[nH]c12	-3	0	1	2	-7	-4	.	.
Oc1ccc(C=NNC(=S)Nc2ccccc2)nc1	.	1.5*	.	.	.	.	0.039	i
CCOC(=O)c1cn(Cc2ccc(Cl)cc2Cl)c2cc(C)nn2c1=O	-9	0	-10	-35	5	0	.	.
CCc1ccc(N2CC(C(=O)OCC(=O)Nc3ccc(C#N)cc3)CC2=O)cc1 (configuration not stated)	-16	1.6*	.	.	.	-6	0.06	i
O=C(Cc1ccccn1)NCC[C@@H]1CC[C@H](NS(=O)(=O)c2ccc(F)cc2)[C@H](CO)O1	.	0	.	.	.	.	.	.
C/C=C/c1ccccc1[C@@H]1[C@@H](C#N)N(C(C)=O)[C@@H]1CO	.	1.3*	.	.	.	.	-0.004[42 µM]	i
CCS(=O)(=O)N[C@@H]1CC[C@H](CC(=O)Nc2ccc(-c3ccccc3)cc2)O[C@@H]1CO	.	1.2*	.	.	.	.	0.14[35 µM]	i
